Results from ChEMBL document CHEMBL1765005, “Small molecule antagonists of the urokinase (uPA): urokinase receptor (uPAR) interaction with high reported potencies show only weak effects in cell-based competition assays employing the native uPAR ligand” (Bioorg Med Chem, 2011).
Active and inactive are the calls of the source. The calls are words filed in the database; no cut-off is given here. Residues, ends and D or L forms follow the SMILES beside them.

Legend:
Format in all cases: cell-based
[1] = target: T1, Urokinase-type plasminogen activator/surface receptor (Homo sapiens, UniProt P00749+Q03405); test: Inhibition of [125I]-labelled urokinase-type plasminogen activator binding to uPAR in human DU-145 cells by radioligand competition binding assay
[2] = target: T1, Urokinase-type plasminogen activator/surface receptor; test: Inhibition of high molecular weight fluorescent labelled urokinase-type plasminogen activator binding to uPAR in PMA-stimulated human U937 cells at 100 uM preincubated for 30 mins by flow cytometry; conditions: U-937
Outline: (§1)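 U-937 cells were stimulated with 100 nM PMA (final) for 7–8 h at 37 °C, then resuspended at 1 × 10⁶ cells/mL in cold PBS (1 mM CaCl₂, MgCl₂) with 0.1% BSA, pH 7.4. Cells were pre-incubated with antagonist on ice for 30 min, then given 40 nM Alexa-488-HMW-uPA. After washing, cell fluorescence was read by dual-colour flow cytometry as % of the no-compound control; mean ± SD, n = 3.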

[3] = target: T1, Urokinase-type plasminogen activator/surface receptor; test: Inhibition of high molecular weight fluorescent labelled urokinase-type plasminogen activator binding to uPAR in PMA-stimulated human U937 cells at 10 uM preincubated for 30 mins by flow cytometry; conditions: U-937; outline: as §1
[4] = target: T1, Urokinase-type plasminogen activator/surface receptor; test: Inhibition of high molecular weight fluorescent labelled urokinase-type plasminogen activator binding to uPAR in PMA-stimulated human U937 cells at 10 nM preincubated for 30 mins by flow cytometry; conditions: U-937; outline: as §1
[5] = target: T1, Urokinase-type plasminogen activator/surface receptor; test: Inhibition of high molecular weight fluorescent labelled urokinase-type plasminogen activator binding to uPAR in PMA-stimulated human U937 cells at 100 nM preincubated for 30 mins by flow cytometry; conditions: U-937; outline: as §1

Compound | IC50 [1] | inhibition [2] | inhibition [3] | inhibition [4] | inhibition [5]
CC(=O)N[C@@H](Cc1c[nH]c2ccccc12)C(=O)Nc1cccc(-c2ccc(C(=O)N[C@@H](Cc3ccccc3)C(=O)O)cc2)c1 | 0.8 nM | inactive | inactive |  | 
C#CCNCC(=O)N(CC(=O)N(CC(N)=O)CC(=O)NC(c1ccc(OC)cc1)c1ccc(OC)cc1)c1ccc2ccccc2c1 |  | 50% | 60% |  | 
N=C(N)NCCC[C@H](NC(=O)CNC(=O)[C@@H](N)CCC(=O)O)C(=O)CCl (HELM PEPTIDE1{E.G.R.[ClC[*:1]]}$$$$V2.0) |  |  |  | 80% | 90%
